The target in one data set is T1, Prostaglandin E synthase (Homo sapiens, UniProt O14684).
T1 sequence (O14684 whole entry): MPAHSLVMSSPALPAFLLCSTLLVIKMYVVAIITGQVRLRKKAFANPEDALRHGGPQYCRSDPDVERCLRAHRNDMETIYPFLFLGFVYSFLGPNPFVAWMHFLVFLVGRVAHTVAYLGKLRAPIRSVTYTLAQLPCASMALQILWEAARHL
Nature of the data set: Inhibition of mPGES-1 in interleukin-1 beta-stimulated human A549 cell microsomes assessed as reduction in PGE2 production using PGH2 as substrate treated for 15 mins prior to substrate addition measured after 1 min by RP-HPLC analysis. Summed up:
(§1)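 Diluted in 0.1 M potassium phosphate pH 7.4 with 2.5 mM GSH. Compound or vehicle 15 min at 4 °C, then PGH2 added, 1 min. Stopped with FeCl2/citric acid plus 11β-PGE2 internal standard. PGE2 by SPE and RP-HPLC. Mean ± SE.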

Data set [1] is described as follows: Retention time of the compound by RP-HPLC analysis. The data set is classed as physicochemical. Summed up:
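RP-HPLC with eluent A 0.1% TFA in water and eluent B 0.1% TFA in CH3CN, detection at 280 nm.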

The target of data set [2] is T2, Prostaglandin E synthase (Homo sapiens) (UniProt O14684).
T2 sequence (whole entry): T1 sequence (O14684 whole entry)
Kind of data set: Inhibition of mPGES-1 in interleukin-1 beta-stimulated human A549 cell microsomes assessed as reduction in PGE2 production using PGH2 as substrate at 10 uM treated for 15 mins prior to substrate addition measured after 1 min by RP-HPLC analysis. Put shortly:
as §1

The target of data set [3] is T2, Prostaglandin E synthase (Homo sapiens). Nature of the data set: Inhibition of mPGES-1 in interleukin-1 beta-stimulated human A549 cell microsomes assessed as reduction in PGE2 production using PGH2 as substrate at <10 uM treated for 15 mins prior to substrate addition measured after 1 min by RP-HPLC analysis. Summed up: as §1

Activity calls are given as the source filed them. The calls are words filed in the database; no cut-off is given here. Bounds are passed on as bounds.

The IC50 is the concentration that inhibits the measured activity by half. A word on the inhibition: it is the drop in the measured response relative to a control, in per cent. Turning to `CCOC(=O)C1=C(C(=O)c2ccc(OC)cc2)C(c2ccc(-c3cccc(C(F)(F)F)c3)o2)NC(=S)N1` (configuration not stated), the IC50 on Prostaglandin E synthase is > 30 µM. In data set [1], the Retention_time is 32.3 min. In addition, in data set [2], the inhibition was determined as 37%.
`CCOC(=O)C1=C(C(=O)c2ccc(OC)cc2)C(c2cccc(C=O)c2)NC(=O)N1` (configuration not stated) gave a Retention_time in data set [1] of 24.7 min. Besides, the inhibition result in data set [3] was “inactive”.
In the case of `CCOC(=O)C1=C(C(=O)c2ccc(OC)cc2)[C@H](c2cccc(-c3ccc(C#N)cc3)n2)NC(=O)N1`, the Retention_time in data set [1] is recorded as 20.8 min. The inhibition result in data set [3] was “inactive”.
The compound `CCOC(=O)C1=C(C(=O)c2ccc(OC)cc2)C(c2cccc(OCC)c2)NC(=O)N1` (configuration not stated) registered a Retention_time in data set [1] of 22.9 min. Also, in data set [3], the inhibition entry is “inactive”.
For the compound `CCOC(=O)C1=C(C(=O)c2ccc(OC)cc2)[C@H](c2ccc(-c3cccc(C(F)(F)F)c3)o2)NC(=O)N1`, the IC50 on Prostaglandin E synthase worked out at 4.16 µM. In addition, the Retention_time in data set [1] is given as 34.2 min.
On the same counts, the results for `CCOC(=O)C1=C(C(=O)c2ccc(OC)cc2)[C@H](c2ccc(-c3cccc(C(F)(F)F)c3)o2)NC(=O)N1C` are 7.56 µM and 30.3 min.
In data set [1], `CCOC(=O)C1=C(C)N(C)C(=O)NC1c1ccc(-c2cccc(C(F)(F)F)c2)o1` (configuration not stated) registered a Retention_time of 26.7 min. Moreover, in data set [3], the inhibition entry was “inactive”.
The compound `CCOC(=O)C1=C(C(=O)c2ccc(OC)cc2)[C@H](c2coc3c(Br)cc(Br)cc3c2=O)NC(=O)N1` registered a Retention_time in data set [1] of 26.4 min. For the same compound, in data set [3], the inhibition entry is “inactive”.

(Values after ChEMBL document CHEMBL3286213, “Exploration of the dihydropyrimidine scaffold for the development of new potential anti-inflammatory agents blocking prostaglandin E₂ synthase-1 enzyme (mPGES-1)” (Eur J Med Chem, 2014).)
